How the values were obtained:
Format in all cases: functional
[1] = molecular target: Human immunodeficiency virus type 1 reverse transcriptase (Human immunodeficiency virus 1) (UniProt Q72547); experiment: Compound ability to inhibit the production of HIV reverse transcriptase (RT) in culture supernatant of CEM-CL13 on at 22 days at a concentration 0.2 uM
How it was run: (§1)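 CEM-C113 cells in RPMI 1640 with 5% heat-inactivated FCS and polybrene (2 µg/mL) were plated at 1×10^5 cells/mL with compound in PBS, in triplicate, and infected with HIV-1 LAV-Bru. From day 7, every 3–4 days, fresh medium with or without drug was added and 50 µL supernatant was taken for RT microassay. The RT microassay used poly(rA)-oligo(dT) and (methyl-³H)dTTP for 1 h at 37 °C, with TCA precipitation, read as cpm/50 µL.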

[2] = molecular target: Human immunodeficiency virus type 1 reverse transcriptase (Human immunodeficiency virus 1) (UniProt Q72547); experiment: Compounds were evaluated for anti-RT activity by MTT dose and % cell / viability was reported at 7 days of culture
How it was run: (§2)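 HIV-1 was preincubated with compound at 25 µM for 60 min at 37 °C, pelleted, and added to CEM-C113 cells (1×10^5 cells/mL) for 60 min at 37 °C. Medium was then replaced without compound. At days 7 and 9, viability was read by MTT assay on 100 µL of cell suspension.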

[3] = molecular target: Human immunodeficiency virus type 1 reverse transcriptase (Human immunodeficiency virus 1) (UniProt Q72547); experiment: Compounds were evaluated for anti-RT activity by MTT dose and % cell / viability was reported at 13 days of culture
[4] = molecular target: Human immunodeficiency virus type 1 reverse transcriptase (Human immunodeficiency virus 1) (UniProt Q72547); experiment: Percent inhibition measured as the production of HIV reverse transcriptase (RT) in culture supernatant of monocytic U937 on at 11 days at a concentration 1 uM
How it was run: (§3)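 U937 cells in RPMI 1640 with 5% heat-inactivated FCS, penicillin, streptomycin and polybrene (2 μg/mL), 37 °C, 5% CO2. Infected with HIV-1 LAV-Bru; compounds diluted in PBS. 50 μL supernatant aliquots were assayed for RT: 1 h, 37 °C, pH 7.8, Mg2+, poly(rA)-oligo(dT), [3H]dTTP, TCA-pyrophosphate stop, filter counting. % inhibition = 100 − 100 × (treated cpm / virus-control cpm).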

[5] = molecular target: Human immunodeficiency virus type 1 reverse transcriptase (Human immunodeficiency virus 1) (UniProt Q72547); experiment: Compound ability to inhibit the production of HIV reverse transcriptase (RT) in preinfected PBL (peripheral blood lymphocytes) at 7 days at a concentration 5 uM
How it was run: (§4)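 PBL were infected with HIV-1 for 1 h at 37 °C, washed twice, and resuspended in complete medium with 10% interleukin-2 and anti-human α-interferon (1000 units/mL). Cells were plated at 1×10^6 cells/well with or without compound. At each time point, 50 µL supernatant was taken for RT assay ([³H]dTTP incorporation, cpm).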

[6] = molecular target: Human immunodeficiency virus type 1 reverse transcriptase (Human immunodeficiency virus 1) (UniProt Q72547); experiment: Compound ability to inhibit the production of HIV reverse transcriptase (RT) in culture supernatant of monocytic U937 on at 7 days at a concentration 1 uM
How it was run: (§5)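 HIV-1-infected monocytic U937 cultures were kept up to 14 days with compound. Supernatant RT activity was measured as for CEM-C113, as [³H] cpm/50 µL. % inhibition = 100 − 100 × (cpm of treated samples / cpm of control virus).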

[7] = molecular target: Human immunodeficiency virus type 1 reverse transcriptase (Human immunodeficiency virus 1) (UniProt Q72547); experiment: Compound ability to inhibit the production of HIV reverse transcriptase (RT) in preinfected PBL (peripheral blood lymphocytes) at 10 days at a concentration 5 uM; how it was run: as §4
CCRF-CEM [8] = experiment: Concentration required to reduce the viability of uninfected cells (CEM-CL13) by 50% on day 19.; conditions: Homo sapiens, 456 h, read-out: CD50 (the source's name)
How it was run: (§6)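 CEM-C113 cells (1×10^5 cells/mL) were infected with HIV-1 LAV-Bru or mock-infected, with compound dilutions in triplicate, for at least 7 days. Medium with or without drug was renewed every 3–4 days for longer runs. MTT absorbance was read at 540 nm. CD50 = 50% reduction of mock-infected absorbance; ED50 = dose giving 50% protection from CPE. Values are averages of at least two experiments.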

CCRF-CEM [9] = experiment: Concentration required to reduce the viability of uninfected cells (CEM-CL13) by 50% on day 22.; conditions: Homo sapiens, 528 h, read-out: CD50 (the source's name); how it was run: as §6
[10] = molecular target: Human immunodeficiency virus type 1 reverse transcriptase (Human immunodeficiency virus 1) (UniProt Q72547); experiment: Percent inhibition measured as the production of HIV reverse transcriptase (RT) in culture supernatant of monocytic U937 on at 14 days at a concentration 1 uM; how it was run: as §3
[11] = molecular target: Human immunodeficiency virus type 1 reverse transcriptase (Human immunodeficiency virus 1) (UniProt Q72547); experiment: Compounds were evaluated for anti-RT activity by MTT dose and %protection was reported at 13 days of culture
CCRF-CEM [12] = experiment: Concentration that reduced by 50% the HIV induced CPE (cytopathic effect) on day 19.; conditions: Homo sapiens, 456 h, read-out: ED50 (the source's name); how it was run: as §6
[13] = molecular target: Human immunodeficiency virus type 1 reverse transcriptase (Human immunodeficiency virus 1) (UniProt Q72547); experiment: Compounds were evaluated for anti-RT activity by MTT dose and %protection was reported at 7 days of culture; how it was run: as §2
[14] = molecular target: Human immunodeficiency virus type 1 reverse transcriptase (Human immunodeficiency virus 1) (UniProt Q72547); experiment: Compound ability to inhibit the production of HIV reverse transcriptase (RT) in culture supernatant of CEM-CL13 on at 15 days at a concentration 0.2 uM; how it was run: as §1
[15] = molecular target: Human immunodeficiency virus type 1 reverse transcriptase (Human immunodeficiency virus 1) (UniProt Q72547); experiment: Compound ability to inhibit the production of HIV reverse transcriptase (RT) in culture supernatant of monocytic U937 on at 11 days at a concentration 1 uM; how it was run: as §5
[16] = molecular target: Human immunodeficiency virus type 1 reverse transcriptase (Human immunodeficiency virus 1) (UniProt Q72547); experiment: Compounds were evaluated for anti-RT activity at 9 days of culture
How it was run: (§7)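 HIV-1 (12 500 CCID50) was preincubated with compound at 25 µM final for 60 min at 37 °C, pelleted by ultracentrifugation and resuspended. RT was measured at once with poly(rA)-oligo(dT) and ³H-dTTP (1 h, 37 °C, cpm). Treated virus was then put on CEM-C113 cells for 60 min and replaced with compound-free medium. Supernatant RT was read at days 7 and 9.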

[17] = molecular target: Human immunodeficiency virus type 1 reverse transcriptase (Human immunodeficiency virus 1) (UniProt Q72547); experiment: Compound ability to inhibit the production of HIV reverse transcriptase (RT) in preinfected PBL (peripheral blood lymphocytes) at 7 days at a concentration 1 uM; how it was run: as §4
[18] = molecular target: Human immunodeficiency virus type 1 reverse transcriptase (Human immunodeficiency virus 1) (UniProt Q72547); experiment: Compounds were evaluated for anti-RT activity by MTT dose and % cell / viability was reported at 9 days of culture; how it was run: as §2
[19] = molecular target: Human immunodeficiency virus type 1 reverse transcriptase (Human immunodeficiency virus 1) (UniProt Q72547); experiment: Percent inhibition evaluated for anti-RT activity at 9 days of culture; design: concentration or dose not given beside the values; conditions: concentration not given here; how it was run: as §7
[20] = molecular target: Human immunodeficiency virus type 1 reverse transcriptase (Human immunodeficiency virus 1) (UniProt Q72547); experiment: Compound ability to inhibit the production of HIV reverse transcriptase (RT) in preinfected PBL (peripheral blood lymphocytes) at 10 days at a concentration 1 uM; how it was run: as §4
[21] = molecular target: Human immunodeficiency virus type 1 reverse transcriptase (Human immunodeficiency virus 1) (UniProt Q72547); experiment: Compound ability to inhibit the production of HIV reverse transcriptase (RT) in preinfected PBL (peripheral blood lymphocytes) at 14 days at a concentration 1 uM; how it was run: as §4
CCRF-CEM [22] = experiment: Concentration that reduced by 50% the HIV induced CPE (cytopathic effect) on day 22.; conditions: Homo sapiens, 528 h, read-out: ED50 (the source's name); how it was run: as §6
[23] = molecular target: Human immunodeficiency virus type 1 reverse transcriptase (Human immunodeficiency virus 1) (UniProt Q72547); experiment: Compound ability to inhibit the production of HIV reverse transcriptase (RT) in culture supernatant of monocytic U937 on at 14 days at a concentration 1 uM; how it was run: as §5
CCRF-CEM [24] = experiment: Concentration required to reduce the viability of uninfected cells (CEM-CL13) by 50% on day 7.; conditions: Homo sapiens, 168 h, read-out: CD50 (the source's name); how it was run: as §6
CCRF-CEM [25] = experiment: Concentration required to reduce the viability of uninfected cells (CEM-CL13) by 50% on day 11.; conditions: Homo sapiens, 264 h, read-out: CD50 (the source's name); how it was run: as §6
CCRF-CEM [26] = experiment: Concentration that reduced by 50% the HIV induced CPE (cytopathic effect) on day 11.; conditions: Homo sapiens, 264 h, read-out: ED50 (the source's name); how it was run: as §6

| SMILES | Activity (c.p.m. 50ul-1) [1] | Cell viability [2] | Cell viability [3] | inhibition [4] | Activity (c.p.m. 50ul-1) [5] | Activity (c.p.m. 50ul-1) [6] | Activity (c.p.m. 50ul-1) [7] | CC50 (CCRF-CEM [8]) | CC50 (CCRF-CEM [9]) | inhibition [10] | Protection [11] | EC50 (CCRF-CEM [12]) | Protection [13] | Activity (c.p.m. 50ul-1) [14] | Activity (c.p.m. 50ul-1) [15] | Activity (c.p.m. 50ul-1) [16] | Activity (c.p.m. 50ul-1) [17] | Cell viability [18] | inhibition [19] | Activity (c.p.m. 50ul-1) [20] | further results |
| --- | --- | --- | --- | --- | --- | --- | --- | --- | --- | --- | --- | --- | --- | --- | --- | --- | --- | --- | --- | --- | --- |
| CCCCCCCCCCCCCCCCOP(=O)(OC[C@H]1OC(O)[C@@H](O)[C@@H](O)[C@@H]1O)OC[C@H]1OC(n2cc(C)c(=O)[nH]c2=O)C[C@@H]1N=[N+]=[N-] (stereo partly drawn) | 24000 | 77% | 25% | 0% | 3140 | 122000 | 28000 | 2500 nM | 2500 nM | 0% | 10% | 500 nM | 68% | 1700 | 225000 | 10000 | 9320 | 32% | 68% | 71500 | Activity (c.p.m. 50ul-1) [21]: 114000; EC50 (CCRF-CEM [22]): 400 nM; Activity (c.p.m. 50ul-1) [23]: 35000; CC50 (CCRF-CEM [24]): 2600 nM; CC50 (CCRF-CEM [25]): 2600 nM; EC50 (CCRF-CEM [26]): 300 nM |
| Cc1cn([C@H]2C[C@H](N=[N+]=[N-])[C@@H](COP(=O)(O)OCCO[C@H]3O[C@H](CO)[C@@H](O)[C@H](O)[C@@H]3O)O2)c(=O)[nH]c1=O | 27000 | 39% | 20% | 0% | 855 | 306000 | 1100 | 30000 nM | 28000 nM | 0% | 7% | 140 nM | 20% | 2600 | 174000 | 39000 | 923 | 28% | 0% | 4400 | Activity (c.p.m. 50ul-1) [21]: 39700; EC50 (CCRF-CEM [22]): 600 nM; Activity (c.p.m. 50ul-1) [23]: 25000; CC50 (CCRF-CEM [24]): 25000 nM; CC50 (CCRF-CEM [25]): 28000 nM; EC50 (CCRF-CEM [26]): 150 nM |
| Cc1cn([C@H]2C[C@H](N=[N+]=[N-])[C@@H](COP(=O)(O)OC[C@H]3OC(O)[C@@H](O)[C@@H](O)[C@@H]3O)O2)c(=O)[nH]c1=O (stereo partly drawn) | 27000 | 54% | 18% | 5% | 967 | 425000 | 936 | 24000 nM | 24000 nM | 0% | 3% | 200 nM | 38% | 1700 | 137000 | 34000 | 943 | 36% | 0% | 3130 | Activity (c.p.m. 50ul-1) [21]: 46100; EC50 (CCRF-CEM [22]): 600 nM; Activity (c.p.m. 50ul-1) [23]: 22500; CC50 (CCRF-CEM [24]): 27000 nM; CC50 (CCRF-CEM [25]): 28000 nM; EC50 (CCRF-CEM [26]): 200 nM |
